How the values were obtained:
Type in all cases: functional
DU-145 = assay: Cytotoxicity against human DU145 cells assessed as cellular growth at 10 uM after 48 hrs by SRB assay
Method in brief: (§1)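 NCI60 single-dose screen of cells in RPMI 1640 with 5% FBS and 2 mM L-glutamine, preincubated 24 h at 37 °C, 5% CO₂. Cells were then exposed 48 h to compound added from DMSO stock. TCA-fixed, stained with 0.4% SRB in 1% acetic acid, dye solubilised in 10 mM Tris base and read at 515 nm. Growth is given as percent of untreated control.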

MDA-MB-231 [1] = assay: Cytotoxicity against human MDA-MB-231 cells assessed as cellular growth at 10 uM after 48 hrs by SRB assay
Method in brief: (§2)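 NCI-60 panel lines grown in RPMI 1640 with 5% FBS and 2 mM L-glutamine. Plated at 5000–40,000 cells/well and preincubated 24 h at 37 °C, 5% CO₂, with time-zero plates fixed in TCA. Compounds, dissolved in DMSO and diluted in medium, were applied for 48 h. Cells were TCA-fixed (10% final for adherent, 16% for suspension) and stained with 0.4% SRB in 1% acetic acid. Dye was solubilised in 10 mM Tris base and read at 515 nm; growth was expressed as a percentage of untreated control.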

COLO 205 [2] = assay: Cytotoxicity against human COLO205 cells assessed as cellular growth at 10 uM after 48 hrs by SRB assay; method in brief: as §1
K562 = assay: Cytotoxicity against human K562 cells assessed as cellular growth at 10 uM after 48 hrs by SRB assay; method in brief: as §1
SR = assay: Cytotoxicity against human SR cells assessed as cellular growth at 10 uM after 48 hrs by SRB assay; method in brief: as §2
HCT-116 = assay: Cytotoxicity against human HCT116 cells assessed as cellular growth at 10 uM after 48 hrs by SRB assay; method in brief: as §1
NCI-H226 = assay: Cytotoxicity against human NCI-H226 cells assessed as cellular growth at 10 uM after 48 hrs by SRB assay; method in brief: as §2
SF-539 = assay: Cytotoxicity against human SF539 cells assessed as cellular growth at 10 uM after 48 hrs by SRB assay; method in brief: as §2
MDA-MB-435 = assay: Cytotoxicity against human MDA-MB-435 cells assessed as cellular growth at 10 uM after 48 hrs by SRB assay; method in brief: as §2
SK-MEL-5 [3] = assay: Cytotoxicity against human SK-MEL-5 cells assessed as cellular growth at 10 uM after 48 hrs by SRB assay; method in brief: as §2
OVCAR-4 [4] = assay: Cytotoxicity against human OVCAR4 cells assessed as cellular growth at 10 uM after 48 hrs by SRB assay; method in brief: as §2
NCI/ADR-RES [5] = assay: Cytotoxicity against human NCI/ADR-RES cells assessed as cellular growth at 10 uM after 48 hrs by SRB assay; method in brief: as §2
SN12C = assay: Cytotoxicity against human SN12C cells assessed as cellular growth at 10 uM after 48 hrs by SRB assay; method in brief: as §2
TK-10 = assay: Cytotoxicity against human TK10 cells assessed as cellular growth at 10 uM after 48 hrs by SRB assay; method in brief: as §2
SNB-19 = assay: Antitumor activity against human SNB19 cells after 48 hrs by SRB assay; conditions: SNB-19, 48 h
Method in brief: (§3)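 NCI60 panel cells grown in RPMI 1640 with 5% FBS and 2 mM L-glutamine, plated at 5000–40,000 cells/well and preincubated 24 h at 37 °C, 5% CO₂. Compound was added from DMSO at five concentrations, 10-fold or 1/2 log dilutions, then incubated 48 h.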

Malme-3M = assay: Antitumor activity against human MALME-3M cells after 48 hrs by SRB assay
Method in brief: (§4)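 NCI60 panel in RPMI 1640 with 5% FBS and 2 mM L-glutamine. Cells were plated at 5000–40,000/well by doubling time, held 24 h, then time-zero plates were TCA-fixed. Five concentrations (10-fold or half-log dilutions of DMSO stocks) were applied for 48 h at 37 °C, 5% CO2. Cells were fixed with cold TCA (10% final adherent, 16% suspension) and stained with 0.4% SRB. Bound dye was dissolved in 10 mM Tris and read at 515 nm. GI50, TGI and LC50 were calculated per line.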

SK-MEL-5 [6] = assay: Antitumor activity against human SK-MEL-5 cells after 48 hrs by SRB assay; conditions: SK-MEL-5, 48 h; method in brief: as §3
NCI/ADR-RES [7] = assay: Antitumor activity against human NCI/ADR-RES cells after 48 hrs by SRB assay; method in brief: as §4
786-0 = assay: Antitumor activity against human 786-0 cells after 48 hrs by SRB assay; conditions: 786-0, 48 h; method in brief: as §4
MDA-MB-231 [8] = assay: Antitumor activity against human MDA-MB-231 cells after 48 hrs by SRB assay; conditions: MDA-MB-231, 48 h; method in brief: as §4
[9] = Antitumor activity against human Hs 578T cells after 48 hrs by SRB assay; method in brief: as §4
T47D = assay: Antitumor activity against human T47D cells after 48 hrs by SRB assay; method in brief: as §3
OVCAR-4 [10] = assay: Antitumor activity against human OVCAR4 cells after 48 hrs by SRB assay; conditions: OVCAR-4, 48 h; method in brief: as §4
COLO 205 [11] = assay: Antitumor activity against human COLO205 cells after 48 hrs by SRB assay; conditions: COLO 205, 48 h; method in brief: as §4
MOLT-4 = assay: Antitumor activity against human MOLT4 cells after 48 hrs by SRB assay; conditions: MOLT-4, 48 h; method in brief: as §4
SK-MEL-28 = assay: Antitumor activity against human SK-MEL-28 cells after 48 hrs by SRB assay; conditions: SK-MEL-28, 48 h; method in brief: as §3
[12] = read-out: LC50 (the source's name)
[13] = read-out: pLC50 (the source's name) (converted)

COc1cc(/C(=C2\O[C@@H]([C@H]3COC(C)(C)O3)[C@H]3OC(C)(C)O[C@@H]23)c2ccc3ccccc3c2)cc(OC)c1OC
Activity (DU-145): 2.86%
Activity (MDA-MB-231 [1]): 13.6%
Activity (COLO 205 [2]): 66.91%
Activity (K562): 28.12%
Activity (SR): 51.36%
Activity (HCT-116): 58.36%
Activity (NCI-H226): 66.92%
Activity (SF-539): 26.42%
Activity (MDA-MB-435): 26.19%
Activity (SK-MEL-5 [3]): 38.25%
Activity (OVCAR-4 [4]): 25.7%
Activity (NCI/ADR-RES [5]): 25.91%
Activity (SN12C): 24.83%
Activity (TK-10): 22.74%
GI50 (SNB-19): 2.49 µM
TGI (SNB-19): 6.08 µM
CC50 (SNB-19; [12]): > 100 µM
GI50 (Malme-3M): 2.07 µM
LC50 (concentration killing 50% of cells present at time zero) (Malme-3M): > 100 µM
TGI (Malme-3M): 5.59 µM
GI50 (SK-MEL-5 [6]): 4.07 µM
LC50 (SK-MEL-5 [6]): 51.4 µM
TGI (SK-MEL-5 [6]): 15.4 µM
GI50 (NCI/ADR-RES [7]): 4.26 µM
LC50 (NCI/ADR-RES [7]): > 100 µM
TGI (NCI/ADR-RES [7]): 22.3 µM
GI50 (786-0): 2.3 µM
LC50 (786-0): 8.6 µM
TGI (786-0): 4.47 µM
GI50 (MDA-MB-231 [8]): 6.28 µM
TGI (MDA-MB-231 [8]): 69.7 µM
CC50 (MDA-MB-231 [8]; [12]): > 100 µM
GI50 [9]: 4.44 µM
TGI [9]: 53.4 µM
CC50 [9, 12]: > 100 µM
GI50 (T47D; read-out: GI50): 3.45 µM
CC50 (T47D; [12]): > 100 µM
TGI (T47D; read-out: TGI): 40.6 µM
GI50 (T47D; read-out: pGI50 (converted)): 3.47 µM
CC50 (T47D; [13]): > 100 µM
TGI (T47D; read-out: pTGI (converted)): 40.7 µM
GI50 (OVCAR-4 [10]; read-out: GI50): 2.82 µM
CC50 (OVCAR-4 [10]; [12]): > 100 µM
TGI (OVCAR-4 [10]; read-out: TGI): 6.02 µM
GI50 (OVCAR-4 [10]; read-out: pGI50 (converted)): 14.1 µM
CC50 (OVCAR-4 [10]; [13]): > 100 µM
TGI (OVCAR-4 [10]; read-out: pTGI (converted)): 11 µM
GI50 (COLO 205 [11]; read-out: GI50): 6.97 µM
CC50 (COLO 205 [11]; [12]): > 100 µM
TGI (COLO 205 [11]; read-out: TGI): > 100 µM
GI50 (COLO 205 [11]; read-out: pGI50 (converted)): 6.92 µM
CC50 (COLO 205 [11]; [13]): > 100 µM
TGI (COLO 205 [11]; read-out: pTGI (converted)): > 100 µM
LC50 (concentration killing 50% of cells) (MOLT-4): > 100 µM
GI50 (MOLT-4; read-out: GI50): > 100 µM
TGI (MOLT-4; read-out: TGI): > 100 µM
GI50 (MOLT-4; read-out: pGI50 (converted)): 100 µM
CC50 (MOLT-4; [13]): > 100 µM
TGI (MOLT-4; read-out: pTGI): > 100 µM
LC50 (50% lethal concentration) (SK-MEL-28): > 100 µM
GI50 (SK-MEL-28; read-out: GI50): 2.86 µM
TGI (SK-MEL-28; read-out: TGI): 96.5 µM
GI50 (SK-MEL-28; read-out: pGI50 (converted)): 2.88 µM
CC50 (SK-MEL-28; [13]): > 100 µM
TGI (SK-MEL-28; read-out: pTGI): > 100 µM

From ChEMBL document CHEMBL1828575, “Design, synthesis and antiproliferative activities of biarylolefins based on polyhydroxylated and carbohydrate scaffolds” (Eur J Med Chem, 2011)
